Holding throughout (assay type): functional
The test system of assay [1] is Mus musculus. Kind of assay: DOPAC content in mice striata was evaluated after 1 day of administration of compound. The gist of the method: (§1)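 Male Swiss mice (25–40 g) dosed ip, 0.072 mmol/kg on days 1 and 2, then 0.142 mmol/kg on days 3–12. Drugs were given as 0.14 M solutions in normal saline and stored at 5 °C; saline-injected controls. Mice killed 1 day after the last injection. Striata weighed, homogenized, Sephadex-separated, then DA, DOPAC and HVA measured by HPLC-EC in μg/g tissue as mean ± error.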

Assay [2] deals with Mus musculus. As to the kind of experiment: Dopamine content in mice striata was evaluated after 1 day of administration of compound. In a few lines:
as §1

For assay [3], the system named is Mus musculus. Kind of assay: Dopamine content in mice striata was evaluated after 9 days of administration of compound. In a few lines:
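Ip regimen in male Swiss mice (25–40 g): 0.072 mmol/kg on days 1–2, then 0.142 mmol/kg on days 3–12, from 0.14 M saline solutions; saline controls; n=5 per group. Animals killed 9 days after the final injection. Striatal DA measured by HPLC-EC after homogenization and Sephadex cleanup, reported in μg/g tissue.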

For assay [4], the system named is Mus musculus. Kind of assay: HVA content in mice striata was evaluated after 1 day of administration of compound. In a few lines:
as §1

Structures are written as SMILES.

On to `CC1=C(c2ccccc2)CC(C)N(C)C1.O=C(O)/C=C/C(=O)O` (stereo not drawn), for which the Content in the assay with Mus musculus [1] is reported as 1.18 ug (g of tissue)-1; with Mus musculus [2], 15.22 ug (g of tissue)-1; in the assay on Mus musculus [3], 14.49 ug (g of tissue)-1; with Mus musculus [4], 1.27 ug (g of tissue)-1.

Consider `CN1CC=C(c2ccccc2)CC1.Cl`, for which the Content is 0.31 ug (g of tissue)-1 in the assay on Mus musculus [1], 3.16 ug (g of tissue)-1 with Mus musculus [2], 4.34 ug (g of tissue)-1 in the assay on Mus musculus [3] and 0.61 ug (g of tissue)-1 with Mus musculus [4].

As for `CC1=C(c2ccccc2)CCN(C)C1.Cl`, the Content in the assay with Mus musculus [1] is listed as 1.22 ug (g of tissue)-1; in the assay with Mus musculus [2], 13.68 ug (g of tissue)-1; in the assay with Mus musculus [3], 13.85 ug (g of tissue)-1; with Mus musculus [4] it was 1.26 ug (g of tissue)-1.

Turning to `CN1CC=C(c2ccccc2)C(C)(C)C1.Cl`, the Content is 1.31 ug (g of tissue)-1 in the assay with Mus musculus [1], 17.28 ug (g of tissue)-1 in the assay on Mus musculus [2], 17.28 ug (g of tissue)-1 with Mus musculus [3] and 1.39 ug (g of tissue)-1 in the assay with Mus musculus [4].

On to `CC1CN(C)C(C)C=C1c1ccccc1.Cl` (stereo not drawn), for which the Content in the assay with Mus musculus [1] is listed as 1.36 ug (g of tissue)-1; in the assay on Mus musculus [2], 14.42 ug (g of tissue)-1; in the assay on Mus musculus [3] it was 14.65 ug (g of tissue)-1; with Mus musculus [4], 1.39 ug (g of tissue)-1.

On to `CN(C)C/C=C/c1ccccc1.Cl`, for which the Content with Mus musculus [1] was 1.37 ug (g of tissue)-1; in the assay on Mus musculus [2], 13.6 ug (g of tissue)-1; in the assay with Mus musculus [3], 14.56 ug (g of tissue)-1; in the assay on Mus musculus [4], 1.11 ug (g of tissue)-1.

Take `CC1CN(C)CC=C1c1ccccc1.Cl` (stereo not drawn): the Content with Mus musculus [1] is given as 1.11 ug (g of tissue)-1; with Mus musculus [2], 13.21 ug (g of tissue)-1; with Mus musculus [3] it was 13.35 ug (g of tissue)-1; with Mus musculus [4], 1.14 ug (g of tissue)-1.

(Values after ChEMBL document CHEMBL1123420, “Synthesis and toxicity toward nigrostriatal dopamine neurons of 1-methyl-4-phenyl-1,2,3,6-tetrahydropyridine (MPTP) analogues” (1986).)
